Test results published in ChEMBL document CHEMBL3351534, “Design, synthesis and antimycobacterial evaluation of 1-(4-(2-substitutedthiazol-4-yl)phenethyl)-4-(3-(4-substitutedpiperazin-1-yl)alkyl)piperazine hybrid analogues” (Eur J Med Chem, 2014).
In brackets after ≈: the same amount, converted by molar mass.

How the values were obtained:
[1] = Toxicity against mouse RAW264.7 cells assessed as inhibition of cell viability after 72 hrs by MTT assay; type: cell-based
Summary of the method: (§1)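 RAW 264.7 cells were exposed to compounds for 72 h. Viability was then scored by the cells' conversion of MTT into a formazan product, using a non-radioactive cell proliferation kit. Results were expressed as percentage growth inhibition at a single high concentration and as an approximate IC50.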

[2] = test system: Mycobacterium tuberculosis; assay: Antimycobacterial activity against Mycobacterium tuberculosis H37Rv assessed as inhibition of microbial growth at 3.125 ug/mL after 5 days by MABA method; type: functional; settings: 120 h
Summary of the method: (§2)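 MABA in 96-well plates against M. tuberculosis H37Rv. Compounds serially diluted 1:2 across columns, inoculum added, with medium-only and 3–5% DMSO solvent controls. Incubated 37 °C for 5 days. A 1:1 mix of 10× Alamar Blue and 10% Tween 80 was added and plates were reincubated 24 h at 37 °C. Blue read as no growth, pink as growth. MIC read from colour.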

[3] = test system: Mycobacterium tuberculosis; assay: Antimycobacterial activity against Mycobacterium tuberculosis H37Rv after 5 days by MABA method; type: functional; settings: 120 h; summary of the method: as §2
[4] = Toxicity against mouse RAW264.7 cells assessed as inhibition of cell viability at 50 ug/mL after 72 hrs by MTT assay; type: cell-based; settings: read-out: INH; summary of the method: as §1
[5] = Selectivity index, ratio of IC50 for mouse RAW264.7 cells to MIC for Mycobacterium tuberculosis H37Rv; type: toxicity; settings: read-out: Selectivity Index
Summary of the method: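 SI = IC50/MIC. IC50 comes from an MTT assay on RAW 264.7 cells, with viability read as conversion of MTT to formazan after 72 h exposure and % inhibition recorded at 50 µg/mL. MIC comes from the M. tuberculosis H37Rv MABA (5 days at 37 °C, Alamar Blue colour read-out).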

[6] = test system: Mycobacterium tuberculosis; assay: Antimycobacterial activity against Mycobacterium tuberculosis H37Rv assessed as inhibition of microbial growth at 1.56 ug/mL after 5 days by MABA method; type: functional; settings: 120 h; summary of the method: as §2
[7] = test system: Mycobacterium tuberculosis; assay: Antimycobacterial activity against Mycobacterium tuberculosis H37Rv assessed as inhibition of microbial growth at 6.25 ug/mL after 5 days by MABA method; type: functional; settings: 120 h; summary of the method: as §2

Row | SMILES | IC50 at 72 h [1] [µg/mL] | MIC [3] [µg/mL] | cytotoxicity at 72 h, 50 ug/mL [4] [%] | selectivity ratio [5] | further results
1 | Nc1nc(-c2ccc(CCN3CCN(CCCN4CCN(c5ccccc5)CC4)CC3)cc2)cs1 | > 50 | 3.12 (≈ 6.37 µM) | 35.6 | > 15 | inhibition at 3.125 µg/mL [2]: 99%
2 | Nc1nc(-c2ccc(CCN3CCN(CCCCN4CCN(c5ccccc5)CC4)CC3)cc2)cs1 | – | 25 (≈ 49.5 µM) | – | – | –
3 | CNc1nc(-c2ccc(CCN3CCN(CCCN4CCN(c5ccccc5)CC4)CC3)cc2)cs1 | – | 50 (≈ 99.1 µM) | – | – | –
4 | CNc1nc(-c2ccc(CCN3CCN(CCCCN4CCN(c5ccccc5)CC4)CC3)cc2)cs1 | – | 12.5 (≈ 24.1 µM) | – | – | –
5 | Cc1nc(-c2ccc(CCN3CCN(CCCN4CCN(c5ccccc5)CC4)CC3)cc2)cs1 | – | 25 (≈ 51 µM) | – | – | –
6 | Nc1nc(-c2ccc(CCN3CCN(CCCN4CCN(C(c5ccccc5)c5ccccc5)CC4)CC3)cc2)cs1 | > 50 | 3.12 (≈ 5.38 µM) | 38.4 | > 15 | inhibition at 3.125 µg/mL [2]: 99%
7 | Nc1nc(-c2ccc(CCN3CCN(CCCCN4CCN(C(c5ccccc5)c5ccccc5)CC4)CC3)cc2)cs1 | > 50 | 3.12 (≈ 5.25 µM) | 46.4 | > 15 | inhibition at 3.125 µg/mL [2]: 99%
8 | CNc1nc(-c2ccc(CCN3CCN(CCCN4CCN(C(c5ccccc5)c5ccccc5)CC4)CC3)cc2)cs1 | > 50 | 1.56 (≈ 2.62 µM) | 31.8 | > 30 | inhibition at 1.56 µg/mL [6]: 99%
9 | CNc1nc(-c2ccc(CCN3CCN(CCCCN4CCN(C(c5ccccc5)c5ccccc5)CC4)CC3)cc2)cs1 | – | 50 (≈ 82.1 µM) | – | – | –
10 | Cc1nc(-c2ccc(CCN3CCN(CCCN4CCN(C(c5ccccc5)c5ccccc5)CC4)CC3)cc2)cs1 | > 50 | 6.25 (≈ 10.8 µM) | 42.8 | > 7 | inhibition at 6.25 µg/mL [7]: 99%
11 | Nc1nc(-c2ccc(CCN3CCN(CCCN4CCN(c5ccccc5Cl)CC4)CC3)cc2)cs1 | – | 50 (≈ 95.2 µM) | – | – | –
12 | Nc1nc(-c2ccc(CCN3CCN(CCCCN4CCN(c5ccccc5Cl)CC4)CC3)cc2)cs1 | – | 50 (≈ 92.7 µM) | – | – | –
13 | CNc1nc(-c2ccc(CCN3CCN(CCCN4CCN(c5ccccc5Cl)CC4)CC3)cc2)cs1 | – | 12.5 (≈ 23.2 µM) | – | – | –
14 | CNc1nc(-c2ccc(CCN3CCN(CCCCN4CCN(c5ccccc5Cl)CC4)CC3)cc2)cs1 | > 50 | 3.12 (≈ 5.65 µM) | 40.4 | > 15 | inhibition at 3.125 µg/mL [2]: 99%
15 | Cc1nc(-c2ccc(CCN3CCN(CCCN4CCN(c5ccccc5Cl)CC4)CC3)cc2)cs1 | – | 50 (≈ 95.4 µM) | – | – | –
16 | Nc1nc(-c2ccc(CCN3CCN(CCCN4CCN(c5ccc([N+](=O)[O-])cc5)CC4)CC3)cc2)cs1 | > 50 | 6.25 (≈ 11.7 µM) | 36.5 | > 7 | inhibition at 6.25 µg/mL [7]: 99%
17 | Nc1nc(-c2ccc(CCN3CCN(CCCCN4CCN(c5ccc([N+](=O)[O-])cc5)CC4)CC3)cc2)cs1 | – | 12.5 (≈ 22.7 µM) | – | – | –
18 | Nc1nc(-c2ccc(CCN3CCN(CCCCCN4CCN(c5ccc([N+](=O)[O-])cc5)CC4)CC3)cc2)cs1 | > 50 | 6.25 (≈ 11.1 µM) | 44.6 | > 7 | inhibition at 6.25 µg/mL [7]: 99%
19 | CNc1nc(-c2ccc(CCN3CCN(CCCN4CCN(c5ccc([N+](=O)[O-])cc5)CC4)CC3)cc2)cs1 | – | 12.5 (≈ 22.7 µM) | – | – | –
20 | CNc1nc(-c2ccc(CCN3CCN(CCCCN4CCN(c5ccc([N+](=O)[O-])cc5)CC4)CC3)cc2)cs1 | – | 50 (≈ 88.7 µM) | – | – | –
21 | Cc1nc(-c2ccc(CCN3CCN(CCCN4CCN(c5ccc([N+](=O)[O-])cc5)CC4)CC3)cc2)cs1 | – | 50 (≈ 93.5 µM) | – | – | –
22 | Nc1nc(-c2ccc(CCN3CCN(CCCN4CCN(c5ccccn5)CC4)CC3)cc2)cs1 | > 50 | 3.12 (≈ 6.36 µM) | 38.1 | > 15 | inhibition at 3.125 µg/mL [2]: 99%
23 | Nc1nc(-c2ccc(CCN3CCN(CCCCN4CCN(c5ccccn5)CC4)CC3)cc2)cs1 | – | 12.5 (≈ 24.7 µM) | – | – | –
24 | CNc1nc(-c2ccc(CCN3CCN(CCCN4CCN(c5ccccn5)CC4)CC3)cc2)cs1 | – | 12.5 (≈ 24.7 µM) | – | – | –
25 | CNc1nc(-c2ccc(CCN3CCN(CCCCN4CCN(c5ccccn5)CC4)CC3)cc2)cs1 | – | 25 (≈ 48.1 µM) | – | – | –
26 | Cc1nc(-c2ccc(CCN3CCN(CCCN4CCN(c5ccccn5)CC4)CC3)cc2)cs1 | – | 50 (≈ 102 µM) | – | – | –
27 | NNC(=O)c1ccncc1 [ISONIAZID] | – | 0.05 (≈ 0.365 µM) | – | – | –
28 | CO[C@H]1/C=C/O[C@@]2(C)Oc3c(C)c(O)c4c(O)c(c(/C=N/N5CCN(C)CC5)c(O)c4c3C2=O)NC(=O)/C(C)=C\C=C\[C@H](C)[C@H](O)[C@@H](C)[C@@H](O)[C@@H](C)[C@H](OC(C)=O)[C@@H]1C [RIFAMPIN] | – | 0.1 (≈ 0.122 µM) | – | – | –
